Screens as filed in PubChem.
T cruzi inh = inhibitors of intracellular T. cruzi growth, primary screen, luminescence, NIH3T3 host cells. T. cruzi beta-gal in NIH3T3, 90 h. inhibition, % (test concentration not listed). 1.4% of 300,000 active;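 active means mean inhibition across valid replicates above about 55%, limit read from the data; inconclusive means mean below that limit but half or more replicates reach it; inactive means mean below it, under half of replicates reach it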;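 further: signal also drops with host cell toxicity which is not excluded here; 0% = plate median of DMSO wells and 100% = zero luminescence signal; higher percent means less beta-gal luminescence so fewer parasites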
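Assay system: NIH/3T3 host cells with β-galactosidase reporter T. cruzi; input: 5,000 host fibroblasts per well; compound: single 50 nL compound addition per well in DMSO; timing: ≥90 h infection period, 3 h prior cell attachment; measured by: GalScreen β-gal luminescence, detergent lysis, 60 min; evaluation: percent inhibition of parasite-derived β-gal signal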
Mdm2 MdmX PPI = inhibitors of human Mdm2-MdmX association, primary screen, cell-based, luminescence, split luciferase, SaOS-2, uHTS. inhibition, % at 8 µM. Protein Mdm4 (Homo sapiens) + E3 ubiquitin-protein ligase Mdm2 (Homo sapiens), …. 3% of 330,000 active. SaOS-2 split-luciferase Mdm2/MdmX complementation;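 active means inhibition of at least 50% at 8 µM in the primary screen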
Target sequence (O15151 whole entry, looked up): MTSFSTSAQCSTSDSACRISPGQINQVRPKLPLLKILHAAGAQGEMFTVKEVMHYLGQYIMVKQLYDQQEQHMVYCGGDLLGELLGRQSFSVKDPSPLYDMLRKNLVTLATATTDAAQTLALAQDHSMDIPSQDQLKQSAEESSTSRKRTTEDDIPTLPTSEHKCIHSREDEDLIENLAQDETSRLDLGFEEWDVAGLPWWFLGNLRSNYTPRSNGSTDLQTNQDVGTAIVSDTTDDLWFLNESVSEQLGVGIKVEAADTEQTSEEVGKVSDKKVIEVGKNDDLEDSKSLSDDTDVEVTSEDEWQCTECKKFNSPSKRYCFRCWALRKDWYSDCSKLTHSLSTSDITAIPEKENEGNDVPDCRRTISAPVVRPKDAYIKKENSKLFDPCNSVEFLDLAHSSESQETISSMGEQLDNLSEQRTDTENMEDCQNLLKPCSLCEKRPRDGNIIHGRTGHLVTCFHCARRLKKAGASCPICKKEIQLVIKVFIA
Target sequence (Q00987 whole entry, looked up): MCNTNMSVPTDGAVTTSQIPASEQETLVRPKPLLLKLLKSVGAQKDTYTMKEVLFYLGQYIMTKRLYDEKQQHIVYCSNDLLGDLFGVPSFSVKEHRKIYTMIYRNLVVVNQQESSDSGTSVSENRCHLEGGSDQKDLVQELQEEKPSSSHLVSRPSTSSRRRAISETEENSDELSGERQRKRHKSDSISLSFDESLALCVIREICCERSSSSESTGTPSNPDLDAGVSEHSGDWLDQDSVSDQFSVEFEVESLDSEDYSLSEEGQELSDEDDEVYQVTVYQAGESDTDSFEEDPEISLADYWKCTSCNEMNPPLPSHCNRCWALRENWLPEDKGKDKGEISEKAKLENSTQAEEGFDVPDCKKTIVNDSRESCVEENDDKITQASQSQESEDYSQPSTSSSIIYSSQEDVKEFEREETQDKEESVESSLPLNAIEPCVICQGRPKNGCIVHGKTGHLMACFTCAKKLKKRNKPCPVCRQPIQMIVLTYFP
aSyn UTR inh = MLPCN primary screen, SNCA 5' untranslated region | 0.82% of 300,000 active | inhibition, % (tested at 7.5 µM) | alpha-synuclein 5'UTR reporter, inhibitor activity; in the data active means inhibition above about 60%; inconclusive means no clear call, values can overlap the other calls;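 further: H4 neuroglioblastoma cells stably carrying SNCA 5'UTR luciferase fusion; 0% = DMSO wells and 100% = positive control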
CSC inhib = cancer stem cell viability inhibitors, primary screen, luminescence; AID 2717, 2010; 1.1% of 300,000 active; cancer stem cell-like cells viability; inhibition, % at 7.5 µM; in the data active means inhibition above about 75%; inconclusive means no clear call, values can overlap the other calls; tested in HMLE shEcad cells
SKKanGAS inh = S. pyogenes SKKanGAS growth inhibitors in kanamycin, primary screen, streptokinase expression inhibitor project, SKKanGAS strain, BacTiter-Glo luminescence; 6 h; inhibition, % at 7.5 µM; 1.3% of 300,000 active;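 active means mean replicate score, as percent of positive control median, at least 50; inconclusive means mean below 50 but one replicate at or above 50; inactive means mean and every replicate below 50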;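 further: strain carries kanamycin resistance gene driven by streptokinase promoter and grows in 40 µg/ml kanamycin; loss of luminescence reflects streptokinase promoter inhibition or plain growth inhibition; 0% = median of DMSO wells and 100% = positive control at its reference dose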
Mdm2-MdmX conf = Mdm2-MdmX complex disruptors, retested hits, confirmation, luminescence, single concentration. shares compounds with Mdm2 MdmX PPI. Mdm2-MdmX binding, luminescent assay. AID 489028, 2010. inhibition, % at 8 µM. 55% of 10,000 active; in the data active means inhibition above about 40%
Full FLuc ctr = full-length luciferase signal inhibition, confirmation, counter-screen for Mdm2/MdmX interaction inhibitor project, cell-based, single concentration, SaOS-2; 77% of 6,200 active; SaOS-2 full-length luciferase counterscreen, luminescence; inhibition, % at 8 µM; shares compounds with Mdm2 MdmX PPI; AID 504607, 2011;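 active means mean inhibition at 8 µM reaching about 37%, which flags the compound as non-specific, limit read from the data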;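 further: p53-null SaOS-2 cells with luciferase driven by a doxycycline-inducible promoter; compound on cells about two nights before reading with doxycycline added after day one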
The depositor's hits bear a star; ? = inconclusive; nt = no result given. Most compounds without a hit are left out; they make up all but 5.4% or so of the library.

SMILES	T cruzi inh	Mdm2 MdmX PPI	aSyn UTR inh	CSC inhib	SKKanGAS inh	Mdm2-MdmX conf	Full FLuc ctr
Brc1cccc(-c2nc3cccnc3nc2-c2cccc(Br)c2)c1	48.9	13.3	-7.2	25.7	-0.1	nt	nt
Cc1cc(OCC(=O)NCCCN2CCCC2=O)c2c(C)c(C)c(=O)oc2c1	-13.7	-6.8	-9.2	-15.4	-0.6	nt	nt
Cc1ccc2nc(/C(C#N)=C/c3cn[nH]c3-c3ccc(F)cc3)[nH]c2c1	21.4	65.6*	-174.6	41.2	13.7	57.1*	47.8*
C[C@]12c3[nH]c4ccc(Cl)cc4c3CCN1C(=O)[C@@H](CC(=O)NCc1cccc(C(F)(F)F)c1)C[C@@H]2C(=O)N1CCCCC1	nt	81.3*	nt	nt	nt	2.1	nt
CSC1=NC2C(N1)N(C)C(=O)N2C (stereo unspecified)	-20.5	5.0	3.5	2.6	6.1	nt	nt
Nc1nc2ccccc2n1/N=C/c1ccc([N+](=O)[O-])s1	50.2	56.3*	83.4*	4.5	18.6	47.2*	47.5*
COc1cc2cc(CN(CCc3cccc(C)c3)C(=S)NCCCN(C)C)c(=O)[nH]c2cc1OC	22.4	51.9*	0.3	5.9	-16.7	25.9	nt
COc1ccc(Cn2cccc(NC(=O)Nc3cccc(C#N)c3)c2=O)cc1	24.2	66.8*	14.8	-3.0	9.0	7.1	nt
O=C1CC(NC(=O)C(F)(F)F)=NN1c1ccccc1	-16.8	-13.9	1.6	3.0	3.6	nt	nt
O=C(CNc1cccc2ccccc12)N/N=C/c1ccc([N+](=O)[O-])o1	82.5*	50.6*	10.9	13.4	131.4*	20.4	nt
CCCCCCCCCC[N+](C)(C)CC/C=C1/c2ccccc2Sc2ccc(Cl)cc21	46.7	82.8*	19.4	105.6*	94.9*	76.5*	19.3
Cc1c(C(=O)N2CCOCC2)[nH]c2c1C(=O)CC(c1ccccc1Cl)C2 (stereo unspecified)	-37.3	72.8*	4.1	46.8	-4.7	55.8*	59.1*
O=C(NC1CCCC1)c1cc(-c2ccc(Cl)cc2Cl)on1	4.8	-69.9	-121.7	nt	3.2	nt	nt
CCOC(=O)c1sc(N2C(=O)C(O)=C(C(=O)c3ccc(C)o3)C2c2ccc(OC)c(OC)c2)nc1C (stereo unspecified)	-13.9	16.1	11.5	-20.5	32.3	nt	nt
COc1ccc(CCNC(=O)CSc2nc3[nH]ncc3c(=O)n2-c2ccc(C)c(Cl)c2)cc1OC	3.1	nt	29.3	nt	-6.4	nt	nt
Cc1c(C(=O)OCC2CCCO2)[nH]c2c1C(=O)CC(c1ccco1)C2 (stereo unspecified)	-5.9	38.5	-45.8	2.9	-4.0	nt	nt
COc1ccc(N2CCN(S(=O)(=O)c3cc(-c4cc(C)no4)ccc3C(C)C)CC2)cc1	-19.4	50.6*	-0.7	12.2	-13.4	36.6	nt
CCN(CC)CCOc1ccc(/C(=C(\Cl)c2ccccc2)c2ccccc2)cc1	50.2	69.1*	-0.5	102.7*	22.6	30.2	nt
COc1ccc(OC)c2[nH]c(=O)c(CCNS(=O)(=O)c3ccc(F)cc3)cc12	21.9	14.0	-8.5	-5.9	7.9	nt	nt
CC(C)(C)c1ccc(/C=C2\SC(=O)N(CCNC(=O)c3cccc(S(=O)(=O)N4CCOCC4)c3)C2=O)cc1	21.4	70.0*	-89.2	nt	36.1	75.9*	86.1*
CN1/C(=C\C(=O)c2cccnc2)C(C)(C)c2ccccc21	6.2	24.4	-6.5	-8.5	0.1	nt	nt
CCN(Cc1ccc(OC)c(F)c1)C(C)C(=O)Nc1ccc(S(=O)(=O)N2CCCC2)cc1 (stereo unspecified)	nt	22.3	nt	5.1	nt	nt	nt
O=C(COc1ccc(Cl)cc1Br)NC(=O)NCc1ccccc1	4.8	11.0	-10.9	nt	-5.3	nt	nt
COc1ccc(/C=N/Nc2cc(C)nc(-n3nc(C)cc3C)n2)c(OC)c1	37.2	55.0*	24.8	7.0	102.5*	38.0	48.5*
O=[N+]([O-])c1c(Nc2cccc(O)c2)cc(Cl)c2nonc12	60.3*	100.3*	25.0	69.3	?	99.7*	51.5*
SMILES	T cruzi inh	Mdm2 MdmX PPI	aSyn UTR inh	CSC inhib	SKKanGAS inh	Mdm2-MdmX conf	Full FLuc ctr
C/C(=N\NC(=O)c1c(Cl)c(C)nn1C)c1cccc(NC(=O)C2CCCC2)c1	1.2	-0.4	-41.7	-8.5	3.3	nt	nt
COc1cc(-c2nc(-c3ccccc3)c(-c3cc([N+](=O)[O-])ccc3C)[nH]2)cc(OC)c1OC	57.9*	68.7*	11.6	38.4	16.1	29.6	nt
COc1ccc(NC(=O)CCC(=O)N2CCCC2)c([N+](=O)[O-])c1	-1.6	5.7	-0.6	1.5	1.8	nt	nt
Cc1cccn2c(=O)c3cc(C(=O)NC4CCCCC4)c(=N)n(Cc4ccccc4)c3nc12	58.2*	93.5*	32.9	10.0	19.0	31.4	nt
CN(C)CCNC(=O)c1cc2c(s1)-c1ccc(Cl)cc1SC2	40.2	100.3*	100.5*	102.3*	12.6	87.3*	56.8*
O=C(Cn1c(C(F)(F)F)nc2ccccc21)Nc1ccccc1C(=O)O	-18.2	11.5	3.7	-5.3	-2.2	nt	nt
O=C1CCCCc2sc(Br)c([N+](=O)[O-])c2N1	-3.2	63.6*	32.6	22.9	4.4	30.1	56.5*
CCc1ccc(OCCOCCN2CCN(C)CC2)cc1	43.6	-18.3	0.6	58.0	1.5	nt	nt
O=C1Nc2cc(C(=O)NCCCN3CCCC3)ccc2S/C1=C/c1ccccc1F	15.1	58.4*	-106.0	39.6	4.2	14.2	nt
Cc1sc2ncnc(N3CCC(C)CC3)c2c1C	-5.4	19.6	47.5	4.3	8.9	nt	nt
CN(C1CCCC1)C1CCN(C(=O)CNC(=O)/C=C/c2ccccc2)CC1	14.2	-32.2	9.4	nt	0.0	nt	nt
COc1ccc(C(C)=O)cc1CSc1nc2ccccc2c(=O)n1-c1ccccc1	6.6	7.9	25.0	2.5	-3.2	nt	nt
COc1ccc(CC2=CC(=O)c3ccccc3C2=O)cc1	40.1	54.8*	-24.4	55.1	66.1*	12.8	nt
O=C(CCl)N1c2ccccc2SCC1c1ccccc1 (stereo unspecified)	?	98.6*	-64.2	-7.1	-3.9	53.6*	19.3
COc1ccc(C(=O)Nc2ccc(C(=O)Nc3cccc(C)c3)cc2)cc1	2.1	55.7*	-1.1	-5.0	3.0	39.1	73.1*
CC[C@]1(C(=O)OC)[C@H]2C(=O)N(Cc3ccccc3)C(=O)[C@H]2[C@H]2CN=C(SCC(=O)c3ccccc3)N21	nt	16.9	nt	nt	nt	nt	nt
COc1ccc(NC(=S)N(Cc2cccc(Br)c2)CC2CCC(C(=O)O)CC2)cc1 (stereo unspecified)	-6.5	-8.2	-5.4	-3.6	-9.4	nt	nt
CCOC(=O)c1sc(NC(=O)CSc2nc3c(cc2C#N)CCCCC3)c(C#N)c1C	23.7	71.5*	-142.8	34.5	16.0	26.0	nt
